Legend:
UO-31 = assay: Cytotoxicity against human UO31 cells after 48 hrs; format: functional; conditions: UO-31, 48 h
OVCAR-3 = assay: Cytotoxicity against human OVCAR3 cells after 48 hrs; format: functional; conditions: OVCAR-3, 48 h
SF-268 = assay: Cytotoxicity against human SF268 cells after 48 hrs; format: functional; conditions: SF-268, 48 h
UACC-62 = assay: Cytotoxicity against human UACC62 cells after 48 hrs; format: functional; conditions: UACC-62, 48 h
T47D = assay: Cytotoxicity against human T47D cells after 48 hrs; format: functional
SK-OV-3 = assay: Cytotoxicity against human SKOV3 cells after 48 hrs; format: functional; conditions: SK-OV-3, 48 h
PC-3 = assay: Cytotoxicity against human PC3 cells after 48 hrs; format: functional; conditions: PC-3, 48 h
Tubulin (Sus scrofa) = Tubulin (Sus scrofa) (UniProt P02554+P02550); assay: Inhibition of porcine brain tubulin polymerization measured every 30 seconds for 30 mins
HL-60 = assay: Cytotoxicity against human HL60 cells after 48 hrs; format: functional, cell-based; conditions: HL-60, 48 h
Procedure, shortened: (§1)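 MTT viability assay on log-phase cells at 37 °C, exposed to compound or DMSO vehicle for 48 h. MTT (1 mg/mL in PBS) was then added for 2 h, and absorbance was read at 570 nm with 630 nm correction. IC50 is the concentration giving 50% proliferation inhibition. Cells were cultured in 5% CO2: HL-60 in RPMI-1640 with 10% FBS; Hep3B in DMEM/F12 with 10% FBS; Detroit 551 in DMEM with 10% FBS.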

[1] = Cytotoxicity against human Hep3B cells after 48 hrs; format: functional, cell-based, Hep 3B2; procedure, shortened: as §1
SW-620 = assay: Cytotoxicity against human SW620 cells after 48 hrs; format: functional; conditions: SW-620, 48 h
Detroit 551 = assay: Cytotoxicity against human Detroit 551 cells after 48 hrs; format: cell-based; conditions: Detroit 551, 48 h; procedure, shortened: as §1
UACC-257 = assay: Cytotoxicity against human UACC257 cells after 48 hrs; format: functional; conditions: UACC-257, 48 h
LOX IMVI = assay: Cytotoxicity against human LOXIMVI cells after 48 hrs; format: functional
SK-MEL-5 = assay: Cytotoxicity against human SK-MEL-5 cells after 48 hrs; format: functional; conditions: SK-MEL-5, 48 h
[2] = Cytotoxicity against human NCI-ADR-RES cells after 48 hrs; format: functional
NCI-H322M = assay: Cytotoxicity against human NCI-H322M cells after 48 hrs; format: functional
HOP-92 = assay: Cytotoxicity against human HOP92 cells after 48 hrs; format: functional; conditions: HOP-92, 48 h
Tubulin (Homo sapiens) = Tubulin (Homo sapiens) (UniProt P68371+Q9H4B7+P0DPH7+P68366+Q13509+Q71U36+P04350+Q3ZCM7+P07437+P68363+Q9BQE3+Q6PEY2+Q13885+Q9BVA1+Q9BUF5); assay: Inhibition of tubulin polymerization in human NCI-H522 cells assessed as alpha-tubulin accumulation in cytoskeletal fraction after 24 hrs by Western blot analysis; format: cell-based
Procedure, shortened: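 NCI-H522 cells were exposed for 24 h to compound (10, 30 or 100 nM) or DMSO vehicle. They were then lysed 5 min at 37 °C in hypotonic buffer (1 mM MgCl2, 2 mM EGTA, 0.5% NP-40, protease inhibitors, 20 mM Tris-HCl pH 6.8) and centrifuged at 15,000 × g for 10 min at 25 °C. α- and β-tubulin were assessed in the cytoskeletal fraction.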

NCI-H460 = assay: Cytotoxicity against human NCI-H460 cells after 48 hrs; format: functional, cell-based; conditions: NCI-H460, 48 h
RXF 393 = assay: Cytotoxicity against human RXF393 cells after 48 hrs; format: functional; conditions: RXF 393, 48 h
NCI-H23 = assay: Cytotoxicity against human NCI-H23 cells after 48 hrs; format: functional; conditions: NCI-H23, 48 h
HCT-15 = assay: Cytotoxicity against human HCT15 cells after 48 hrs; format: functional; conditions: HCT-15, 48 h
SNB-75 = assay: Cytotoxicity against human SNB75 cells after 48 hrs; format: functional; conditions: SNB-75, 48 h
SK-MEL-2 = assay: Cytotoxicity against human SK-MEL-2 cells after 48 hrs; format: functional; conditions: SK-MEL-2, 48 h
Procedure, shortened: (§2)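 Tested in the NCI-60 human cancer cell line panel. Results are given as log concentrations: GI50 reduced cell growth to 50% […], TGI caused total growth inhibition, and LC50 killed 50% of the test population.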

SN12C = assay: Cytotoxicity against human SN12C cells after 48 hrs; format: functional
MOLT-4 = assay: Cytotoxicity against human MOLT4 cells after 48 hrs; format: functional; conditions: MOLT-4, 48 h
[3] = Cytotoxicity against human EKVX cells after 48 hrs; format: functional; procedure, shortened: as §2
MDA-MB-468 = assay: Cytotoxicity against human MDA-MB-468 cells after 48 hrs; format: functional; conditions: MDA-MB-468, 48 h
[4] = read-out: pLC50 (the source's name) (converted)

Tubulin (Sus scrofa), sequence (P02550 whole entry, looked up): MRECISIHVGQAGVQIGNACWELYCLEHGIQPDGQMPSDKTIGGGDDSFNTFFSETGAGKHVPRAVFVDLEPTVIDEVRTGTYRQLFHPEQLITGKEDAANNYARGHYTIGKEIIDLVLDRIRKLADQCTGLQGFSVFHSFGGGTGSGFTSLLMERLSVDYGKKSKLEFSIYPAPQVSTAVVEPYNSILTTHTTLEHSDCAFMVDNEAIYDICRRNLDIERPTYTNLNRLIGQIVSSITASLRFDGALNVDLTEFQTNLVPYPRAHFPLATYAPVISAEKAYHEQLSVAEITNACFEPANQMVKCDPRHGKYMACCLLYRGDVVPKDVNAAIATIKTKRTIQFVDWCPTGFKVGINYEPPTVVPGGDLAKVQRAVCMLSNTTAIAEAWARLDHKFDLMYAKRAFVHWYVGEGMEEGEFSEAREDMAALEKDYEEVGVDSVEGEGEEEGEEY
Tubulin (Sus scrofa), sequence (P02554 whole entry, looked up): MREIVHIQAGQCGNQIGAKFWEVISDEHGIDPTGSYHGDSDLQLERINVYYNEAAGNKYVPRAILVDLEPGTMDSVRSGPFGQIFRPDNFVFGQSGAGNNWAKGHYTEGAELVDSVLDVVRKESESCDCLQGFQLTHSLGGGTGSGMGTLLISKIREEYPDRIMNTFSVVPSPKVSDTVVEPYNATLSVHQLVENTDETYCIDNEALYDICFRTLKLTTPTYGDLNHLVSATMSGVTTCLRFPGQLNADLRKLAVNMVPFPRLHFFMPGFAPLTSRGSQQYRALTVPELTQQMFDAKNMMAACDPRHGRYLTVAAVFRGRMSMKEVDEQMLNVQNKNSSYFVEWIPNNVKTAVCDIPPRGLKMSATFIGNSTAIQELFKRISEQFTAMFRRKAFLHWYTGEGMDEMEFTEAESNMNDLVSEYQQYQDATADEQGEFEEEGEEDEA

COc1cc(O)cc(-c2cc(=O)c3cc(N4CCCC4)ccc3[nH]2)c1
GI50 (UO-31): 182 nM | CC50 (UO-31; [4]): > 100 µM | TGI (UO-31; read-out: pTGI): > 100 µM | GI50 (OVCAR-3; read-out: pGI50 (converted)): 23.4 nM | CC50 (OVCAR-3; [4]): 6.46 µM | TGI (OVCAR-3; read-out: pTGI (converted)): 89.1 nM | GI50 (SF-268): 25.7 nM | CC50 (SF-268; [4]): > 100 µM | TGI (SF-268; read-out: pTGI): > 100 µM | GI50 (UACC-62): 646 nM | CC50 (UACC-62; [4]): > 100 µM | TGI (UACC-62; read-out: pTGI): > 100 µM | GI50 (T47D): > 100 µM | CC50 (T47D; [4]): > 100 µM | TGI (T47D; read-out: pTGI): > 100 µM | GI50 (SK-OV-3): 23.4 nM | CC50 (SK-OV-3; [4]): > 100 µM | TGI (SK-OV-3; read-out: pTGI (converted)): 25.1 µM | GI50 (PC-3): 97.7 nM | CC50 (PC-3; [4]): > 100 µM | TGI (PC-3; read-out: pTGI): > 100 µM | inhibition (Tubulin (Sus scrofa)): Dose-dependent effect | IC50 (HL-60): 100 nM | IC50 [1]: 500 nM | GI50 (SW-620): 44.7 nM | CC50 (SW-620; [4]): > 100 µM | TGI (SW-620; read-out: pTGI): > 100 µM | IC50 (Detroit 551): > 50 µM | GI50 (UACC-257): 708 nM | CC50 (UACC-257; [4]): > 100 µM | TGI (UACC-257; read-out: pTGI): > 100 µM | GI50 (LOX IMVI): 32.4 nM | CC50 (LOX IMVI; [4]): > 100 µM | TGI (LOX IMVI; read-out: pTGI): > 100 µM | GI50 (SK-MEL-5): 24.6 nM | CC50 (SK-MEL-5; [4]): 490 nM | TGI (SK-MEL-5; read-out: pTGI (converted)): 66.1 nM | GI50 [2]: 61.7 nM | CC50 [2, 4]: > 100 µM | TGI ([2]; read-out: pTGI (converted)): 513 nM | GI50 (NCI-H322M): 72.4 nM | CC50 (NCI-H322M; [4]): > 100 µM | TGI (NCI-H322M; read-out: pTGI): > 100 µM | GI50 (HOP-92): 30.9 µM | CC50 (HOP-92; [4]): > 100 µM | TGI (HOP-92; read-out: pTGI): > 100 µM | inhibition (Tubulin (Homo sapiens)): Dose-dependent effect | GI50 (NCI-H460): 324 nM | IC50 (NCI-H460): 2120 nM | LC50 (NCI-H460): > 100 µM | TGI (NCI-H460; read-out: pTGI): > 100 µM | GI50 (RXF 393): 40.7 nM | CC50 (RXF 393; [4]): > 100 µM | TGI (RXF 393; read-out: pTGI (converted)): 24 µM | GI50 (NCI-H23): 126 nM | CC50 (NCI-H23; [4]): > 100 µM | TGI (NCI-H23; read-out: pTGI (converted)): 81.3 µM | GI50 (HCT-15): 53.7 nM | CC50 (HCT-15; [4]): > 100 µM | TGI (HCT-15; read-out: pTGI): > 100 µM | GI50 (SNB-75): 34.7 nM | CC50 (SNB-75; [4]): 77.6 µM | TGI (SNB-75; read-out: pTGI (converted)): 13.2 µM | GI50 (SK-MEL-2): 28.2 nM | CC50 (SK-MEL-2; [4]): 87.1 µM | GI50 (SN12C): 72.4 nM | CC50 (SN12C; [4]): > 100 µM | TGI (SN12C; read-out: pTGI): > 100 µM | GI50 (MOLT-4): 34.7 nM | CC50 (MOLT-4; [4]): > 100 µM | TGI (MOLT-4; read-out: pTGI): > 100 µM | CC50 [3, 4]: > 100 µM | TGI ([3]; read-out: pTGI): > 100 µM | GI50 (MDA-MB-468): 263 nM | CC50 (MDA-MB-468; [4]): > 100 µM | TGI (MDA-MB-468; read-out: pTGI (converted)): 2000 nM

Source: ChEMBL document CHEMBL2417372, “Design, synthesis, and mechanism of action of 2-(3-hydroxy-5-methoxyphenyl)-6-pyrrolidinylquinolin-4-one as a potent anticancer lead” (Bioorg Med Chem Lett, 2013)
